A selection: hits, their analogues and other compounds. The true share with any hit is near 1.5%.
EBI2 antag: blocks human EBI2 receptor beta-arrestin signaling | AID 651636 | 360,000 tested, 0.81% active | EBI2 beta-arrestin recruitment, luminescence, 7a,25-OHC stimulated | inhibition, % at 5 µM; in the data active means inhibition above about 38%;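 further: enzyme fragment complementation signal reports receptor beta-arrestin coupling in cells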
Target sequence (P32249 whole entry, looked up, the tested form may be a part): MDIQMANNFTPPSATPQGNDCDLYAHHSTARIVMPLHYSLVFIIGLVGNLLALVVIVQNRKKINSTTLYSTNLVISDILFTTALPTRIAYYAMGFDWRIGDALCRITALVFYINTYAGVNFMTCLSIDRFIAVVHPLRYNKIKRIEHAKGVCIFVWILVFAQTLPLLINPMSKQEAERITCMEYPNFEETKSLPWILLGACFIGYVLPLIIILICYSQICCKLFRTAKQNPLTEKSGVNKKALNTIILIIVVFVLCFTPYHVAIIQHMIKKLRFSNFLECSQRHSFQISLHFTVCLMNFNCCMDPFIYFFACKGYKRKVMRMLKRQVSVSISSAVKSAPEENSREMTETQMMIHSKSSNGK
APJ antag: antagonists of human APJ apelin receptor. inhibition, % at 20 µM. P35414. 330,000 tested, 0.32% active. CHO-K1 APJ beta-arrestin complementation, luminescence. AID 2521;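 active means inhibition above about 40% at 20 µM, limit read from the data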;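 further: cells challenged with 10 nM apelin-13 agonist together with compound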
CXCR6 inh: inhibitors of human CXCR6 receptor; CHO-K1 PathHunter CXCR6 beta-arrestin, luminescence; inhibition, % at 20 µM; AID 602244; 360,000 tested, 0.36% active; O00574; in the data active means inhibition above about 34%, passing the limit was not always enough;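 further: antagonist mode with CXCL16 agonist at 10 nM final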
APJ ag: agonists of human APJ apelin receptor | P35414 | CHO-K1 APJ PathHunter beta-arrestin, luminescence; 0% DMSO wells, 100% apelin | activation, % at 20 µM | 330,000 tested, 0.11% active;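 active means activation more than six SD over the plate average, tested at 20 µM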
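Test system: CHO-K1 APJ beta-arrestin complementation cell line. Amount: cell density 1000 per well. Controls: DMSO negative, 10 nM Apelin-13 positive. Signal: luminescent beta-gal fragment complementation, chemiluminescent substrate. Read-out basis: agonist-driven arrestin binding to APJ. Timing: compound stimulation 90 min at 25 °C, detection 60 min.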
CCR6 antag: CCR6 (human) receptor antagonism; 340,000 tested, 0.49% active; CHO-K1 CCR6 PathHunter beta-arrestin, luminescence, CCL20-stimulated; P51684; inhibition, % at 20 µM;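 active means compounds whose inhibition of the agonist-driven luminescence signal at 20 µM reaches about 50%, limit read from the data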;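 further: cells stimulated with CCL20 at 14 nM final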
APJ antag confirm: APJ receptor antagonism confirmation. shares compounds with APJ antag. 950 tested, 66% active. APJ beta-arrestin recruitment, luminescence, antagonist mode. inhibition, % at 20 µM. AID 2766; in the data active means inhibition above about 50%
Large screens that a line does not name were inactive (follow-up assays come after a bar, where shown).

CCOCCCN1C(=O)CN(C2CCCCC2)C(=O)C1c1ccc(OC)c(OC)c1 (centres undefined)	none | APJ antag confirm inactive
CC(C(=O)O)N1CCCCC1 (centres undefined)	none
CCCCN(CCCC)C(=S)N/N=C/c1c(C)[nH]n(-c2ccccc2)c1=O	EBI2 antag 49, APJ antag 75, CXCR6 inh 98, CCR6 antag 113 | APJ antag confirm 126
COc1cc(/C=N/NC(=O)c2ccc(NC(=O)C3CCCCC3)cc2)ccc1O	APJ antag 48.1 | APJ antag confirm inactive
COc1ccc(-c2nnc(SCC(=O)O)n2Cc2ccccc2)cc1	none
N#Cc1ccc(COC(=O)c2ccc3c(c2)OCO3)cc1	none
CCOc1cc(/C=C2\SC(=S)N(C(C(=O)O)c3ccccc3)C2=O)ccc1O (centres undefined)	APJ antag 49, CXCR6 inh 48, CCR6 antag 50 | APJ antag confirm 92
Cc1cc(C)c(C)c(/C=C(/C#N)C(N)=S)c1C	APJ antag 41.9 | APJ antag confirm inactive
Cc1ccc2c(c1)C(=O)C(=O)N2c1ccc(Cl)cc1	APJ antag 45 | APJ antag confirm 86
Nc1c(C(=O)NCc2ccco2)c2nc3ccccc3nc2n1CCc1ccc(F)cc1	APJ antag 55 | APJ antag confirm inactive
CC(C)c1ccccc1OCC(=O)Nc1cc(S(=O)(=O)N2CCOCC2)ccc1N1CCCC1	none
O=C(OCC(=O)c1ccc(Cl)cc1Cl)c1ccccn1	APJ antag 62 | APJ antag confirm 89
O=c1cc(O)cc2n1CCC2	none (no result: APJ antag, APJ ag, CCR6 antag)
O=C1NC(=S)N/C1=C/c1cccc([N+](=O)[O-])c1O	APJ antag 43, CXCR6 inh 44 | APJ antag confirm 79
O=C(COC(=O)c1ccco1)NCC1CCCCC1	none
COc1cccc2cc(C(C)N(CCCN3CCOCC3)C(=S)Nc3cccc(C)c3)oc12 (centres undefined)	APJ antag 76.7 | APJ antag confirm inactive
O=C(c1ccccc1)N(Cc1ccccc1)c1ccccn1	none
O=C(O)/C(=C\C(=O)c1ccccc1)Nc1ccccc1	none (no result: EBI2 antag, CXCR6 inh, CCR6 antag)
O=C(CCC(=O)OCC(=O)c1cccc([N+](=O)[O-])c1)Nc1ccccc1Cl	APJ antag 68, CCR6 antag 62 | APJ antag confirm 112
CCN1C(=O)/C(=C2\C=Cc3ccccc3N2CC)SC1=S	APJ antag 43.5, CXCR6 inh 56.8, CCR6 antag 84.1 | APJ antag confirm 100.2
COc1cc(/C=C2\SC(=S)N(C(C(=O)O)c3ccccc3)C2=O)ccc1O (centres undefined)	APJ antag 50, CXCR6 inh 42 | APJ antag confirm 91
CCCN(c1ccccc1C(=O)O)S(=O)(=O)c1ccc2c(c1)n(C)c(=O)n2C	none
CCN1CCN(c2cc(C)c3cc(NC(=O)Cc4ccccc4OC)ccc3n2)CC1	APJ antag 47.8 | APJ antag confirm inactive
COc1ccccc1/C=C1\SC(=S)N(C(C(=O)O)c2ccccc2)C1=O (centres undefined)	none
Cc1cnc(NC(=O)c2cccc(S(=O)(=O)N3CC(C)OC(C)C3)c2)s1 (centres undefined)	none
COc1ccc(C(=O)CNc2ccccc2CO)cc1	APJ antag 40, CCR6 antag 91 | APJ antag confirm 149
Nc1nn(-c2cccc(F)n2)cc1-c1ccccc1	none
O=C(Cc1cccc(NC(=O)C2CCCN(C(=O)C3CCCCC3)C2)c1)Nc1cccc(C(=O)N2CCCCC2)c1 (centres undefined)	none (no result: APJ antag, APJ ag)
Cc1cc([N+](=O)[O-])nn1CC(=O)NNC(=S)Nc1ccc([N+](=O)[O-])cc1	APJ antag 47 | APJ antag confirm 70
COc1ccc([C@H]2[C@H](C(=O)C(C)(C)C)N3N=Cc4ccccc4C3[C@]23N=C(c2ccccc2)OC3=O)cc1 (some centres undefined)	none
COc1cc(C(=O)NNC(=S)NC(=O)c2ccccc2C)cc(OC)c1OC	none
COc1ccc(NC(=O)Nc2cccc3c2O[C@@H](CN(C)CC2CCCCC2)[C@@H](C)CN([C@H](C)CO)C3=O)cc1	APJ antag 61.9 | APJ antag confirm 62.3
CCOc1ccc(-c2nc(N)ncc2Oc2ccccc2Br)c(O)c1	none
CCOc1ccc(N=Nc2c(=O)[nH]n3c(=O)cc(C)[nH]c23)cc1	APJ antag 46.6 | APJ antag confirm inactive
Cc1nsc(Nc2ccc([N+](=O)[O-])cc2)c1C#N	APJ antag 71, CXCR6 inh 50, CCR6 antag 56 | APJ antag confirm 88
CCCNC(=O)C1(C)CCCN(C(=O)c2ccccc2F)C1 (centres undefined)	none (no result: APJ antag, APJ ag, CCR6 antag)
O=S(=O)(N/N=C\c1ccc(-c2ccccc2Cl)o1)c1ccccc1	APJ antag 59 | APJ antag confirm 59
Clc1ccc(NCc2nnc3n2CCCCC3)cc1	APJ antag 57.7 | APJ antag confirm inactive
COc1cc([N+](=O)[O-])ccc1NC(=S)NNC(=O)CCC(=O)Nc1ccccc1Cl	APJ antag 45 | APJ antag confirm 51
O=C(c1ccccc1)c1cccn1CC(=O)N1CCc2ccccc2C1	APJ antag 49.8, CXCR6 inh 47.6, CCR6 antag 50.8 | APJ antag confirm 94.1
CC(=O)Nc1ccc(NC(=O)CCC(=O)OCC(=O)c2cccc([N+](=O)[O-])c2)cc1	APJ antag 47 | APJ antag confirm 86
Cc1cc(C)n(-c2nc(SCCN(C)C)c3c4c(sc3n2)CCCC4)n1	APJ antag 49 | APJ antag confirm inactive
O=C(NC1CCCC1)c1cc(COc2ccc3ncccc3c2)on1	none
O=C(O)C(c1ccccc1)N1C(=O)/C(=C\c2ccc(O)c(O)c2)SC1=S (centres undefined)	APJ antag 45, CXCR6 inh 42, CCR6 antag 53 | APJ antag confirm 87
O=C(NCc1ccccc1)c1ccc(CS(=O)Cc2ccc(Cl)cc2)o1 (centres undefined)	none
O=C(COC(=O)c1cnccn1)c1ccc2ccccc2c1	none
CCN1/C(=C/c2ccc3ccccc3[n+]2CC)C=Cc2ccccc21	APJ antag 53.6, CXCR6 inh 54.9, CCR6 antag 61.5 | APJ antag confirm 94.5
Cc1ccc2oc(Nc3nc(-c4ccccc4)cc(=O)[nH]3)nc2c1	APJ antag 54, CCR6 antag 58 (no result: EBI2 antag, CXCR6 inh) | APJ antag confirm 62
CC(C)NC(=S)N/N=C1\CCCCC1C1CCCCC1 (centres undefined)	APJ antag 42.9, CCR6 antag 84.6 | APJ antag confirm 84.8
CN(C)c1ccc(/C=C/c2ccc3ccccc3[n+]2C)cc1	APJ antag 64, CXCR6 inh 48, CCR6 antag 53 | APJ antag confirm 89
Cc1ccc(C(=O)Nc2cccc(NC(=O)CN3CCCCC3)c2)cc1	none
O=C(COC(=O)c1cnccn1)c1cccc([N+](=O)[O-])c1	APJ antag 42, CCR6 antag 53 | APJ antag confirm 79
COc1ccccc1CNS(=O)(=O)CCNCc1ccco1	none (no result: APJ antag, APJ ag)
